Data as given in ChEMBL document CHEMBL3102728, “Leonurusoleanolides E-J, minor spirocyclic triterpenoids from Leonurus japonicus fruits” (J Nat Prod, 2014).

Tests used:
Format in all cases: functional, cell-based
[1] = Cytotoxicity against human BGC823 cells after 72 hrs by CellTitre-Glo luminescent cell viability assay; settings: BGC-823, 72 h
Jurkat = assay: Cytotoxicity against human Jurkat cells after 72 hrs by CellTitre-Glo luminescent cell viability assay
Summary of the method: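 Jurkat grown in RPMI-1640 with 10% FBS and penicillin/streptomycin at 37 °C, 5% CO2. Cells seeded at 1000 per well, then given serially diluted compounds, with staurosporine as the positive control. Incubated 72 h in the dark, away from bright light. Viability read by CellTiter-Glo luminescence. IC50 obtained by regression of % viable cells against log concentration, 10 concentrations, triplicate experiments.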

Huh-7 = assay: Cytotoxicity against human HuH7 cells after 72 hrs by CellTitre-Glo luminescent cell viability assay; settings: Huh-7, 72 h
MCF7 = assay: Cytotoxicity against human MCF7 cells after 72 hrs by CellTitre-Glo luminescent cell viability assay; settings: MCF7, 72 h
[2] = Cytotoxicity against human KE-97 cells after 72 hrs by CellTitre-Glo luminescent cell viability assay; settings: KE-97, 72 h

Structure (SMILES) | IC50 [1] | IC50 (Jurkat) | IC50 (Huh-7) | IC50 (MCF7) | IC50 [2]
CC1(C)CC[C@]2(CC[C@]3(C)C(=CC[C@@H]4[C@@]5(C)C[C@@H](O)[C@H](OC(=O)/C=C/c6ccc(O)cc6)[C@@](C)(CO)[C@@H]5CC[C@]43C)[C@H]2O)C1 | > 10 µM | > 10 µM | > 10 µM | > 10 µM | > 10 µM
CC1(C)CC[C@]2(CC[C@]3(C)C(=CC[C@@H]4[C@@]5(C)C[C@@H](O)[C@H](OC(=O)/C=C\c6ccc(O)cc6)[C@@](C)(CO)[C@@H]5CC[C@]43C)[C@H]2O)C1 | > 10 µM | > 10 µM | > 10 µM | > 10 µM | > 10 µM
COc1cc(/C=C/C(=O)O[C@H]2[C@H](O)C[C@@]3(C)[C@@H](CC[C@]4(C)[C@@H]3CC=C3[C@@H](O)[C@@]5(CCC(C)(C)C5)CC[C@]34C)[C@]2(C)CO)ccc1O | > 10 µM | > 10 µM | > 10 µM | > 10 µM | > 10 µM
COc1cc(/C=C\C(=O)O[C@H]2[C@H](O)C[C@@]3(C)[C@@H](CC[C@]4(C)[C@@H]3CC=C3[C@@H](O)[C@@]5(CCC(C)(C)C5)CC[C@]34C)[C@]2(C)CO)ccc1O | > 10 µM | > 10 µM | > 10 µM | > 10 µM | > 10 µM
CC1(C)CC[C@]2(CC[C@]3(C)C(=CC[C@@H]4[C@@]5(C)C[C@@H](O)[C@H](O)[C@@](C)(CO)[C@@H]5CC[C@]43C)[C@H]2O)C1 | > 10 µM | > 10 µM | > 10 µM | 8.5 µM | > 10 µM
COc1cc(/C=C/C(=O)OC[C@@]2(C)[C@@H]3CC[C@]4(C)[C@H](CC=C5[C@@H](O)[C@]6(CCC(C)(C)C6)CC[C@]54C)[C@@]3(C)C[C@@H](O)[C@@H]2O)ccc1O | > 10 µM | > 10 µM | > 10 µM | > 10 µM | > 10 µM
CC1(C)CC[C@@]2(CC[C@]3(C)C(=CC[C@@H]4[C@@]5(C)C[C@@H](O)[C@H](O)[C@@](C)(COC(=O)/C=C/c6ccc(O)cc6)[C@@H]5CC[C@]43C)[C@H]2O)C1 | > 10 µM | > 10 µM | > 10 µM | > 10 µM | > 10 µM
COc1cc(/C=C\C(=O)OC[C@@]2(C)[C@@H]3CC[C@]4(C)[C@H](CC=C5[C@@H](O)[C@]6(CCC(C)(C)C6)CC[C@]54C)[C@@]3(C)C[C@@H](O)[C@@H]2O)ccc1O (relative stereo) | > 10 µM | > 10 µM | > 10 µM | > 10 µM | > 10 µM
CC1(C)CC[C@@]2(CC[C@]3(C)C(=CC[C@@H]4[C@@]5(C)C[C@@H](O)[C@H](O)[C@@](C)(COC(=O)/C=C\c6ccc(O)cc6)[C@@H]5CC[C@]43C)[C@H]2O)C1 (relative stereo) | > 10 µM | > 10 µM | > 10 µM | > 10 µM | > 10 µM
CC1(C)CC[C@@]2(CC[C@]3(C)C(=CC[C@@H]4[C@@]5(C)C[C@@H](O)[C@H](O)[C@@](C)(COC(=O)/C=C/c6ccc(O)c(O)c6)[C@@H]5CC[C@]43C)[C@H]2O)C1 (relative stereo) | > 10 µM | 9.7 µM | 9.7 µM | 4.3 µM | > 10 µM
CC1(C)CC[C@@]2(CC[C@]3(C)C(=CC[C@@H]4[C@@]5(C)C[C@@H](O)[C@H](OC(=O)/C=C/c6ccc(O)c(O)c6)[C@@](C)(CO)[C@@H]5CC[C@]43C)[C@H]2O)C1 (relative stereo) | 7.5 µM | 3.9 µM | 1.9 µM | 4.6 µM | 3 µM
CN[C@@H]1C[C@H]2O[C@@](C)([C@@H]1OC)n1c3ccccc3c3c4c(c5c6ccccc6n2c5c31)C(=O)NC4 [STAUROSPORINE] | – | 0.14 µM | – | – | –
